Common to all, as to format: functional, organism-based
In test [1] the test system is Mus musculus. As to the kind of experiment: Immunostimulatory activity in ovalbumin-immunized BALB/c mouse assessed as potentiation of OVA specific antibody response by measuring increase in serum anti-OVA IgG level at 100 ug, sc administered at 14 days interval for 3 times and measured at 4 to 6 week post OVA immunization by ELISA. In a few lines:
(§1)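 Female BALB/c mice, 8-10 weeks old, six per group. Given OVA (20 μg) s.c. alone or with 100 μg saponin adjuvant on days 0, 14 and 28. Tail-vein blood was taken before each dose and 2 weeks after the last. Serum anti-OVA IgG, IgG1 or IgG2a was measured by ELISA on OVA-coated (0.1 μg/ml) plates with serial two-fold dilutions in duplicate.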
In general terms: ELISA stands for enzyme-linked immunosorbent assay.

For test [2], the system named is Mus musculus. As to the kind of experiment: Immunostimulatory activity in rHagB-immunized BALB/c mouse assessed as potentiation of rHagB specific antibody response by measuring increase in serum anti-rHagB IgG level at 100 ug, sc administered at 14 days interval for 3 times and measured at 2 to 4 week post rHagB immunization by ELISA. An outline of the steps:
(§2)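 Female BALB/c mice, 8-10 weeks old, six per group. Given His-tag-purified recombinant HagB (35 μg) s.c. alone or with 100 μg saponin adjuvant on days 0, 14 and 28. Serum was collected before each dose and 2 weeks post-final. Anti-rHagB IgG, IgG1 or IgG2a was measured by ELISA on rHagB-coated (1 μg/ml) plates with duplicate serial dilutions.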

In test [3] the test system is Mus musculus. Kind of test: Immunostimulatory activity in rHagB-immunized BALB/c mouse assessed as potentiation of rHagB specific Th1 immune response by measuring increase in serum anti-rHagB IgG2a level at 100 ug, sc administered at 14 days interval for 3 times and measured at 2 to 6 week post rHagB immunization by ELISA. In a few lines: as §2
Test [4] deals with Mus musculus. Kind of test: Immunostimulatory activity in rHagB-immunized BALB/c mouse assessed as potentiation of rHagB specific Th2 immune response by measuring increase in serum anti-rHagB IgG1 level at 100 ug, sc administered at 14 days interval for 3 times and measured at 2 to 4 week post rHagB immunization by ELISA. In a few lines:
as §2

Test [5] concerns Mus musculus. As to the kind of experiment: Immunostimulatory activity in ovalbumin-immunized BALB/c mouse assessed as potentiation of OVA specific Th1 immune response by measuring increase in serum anti-OVA IgG2a level at 100 ug, sc administered at 14 days interval for 3 times and measured at 4 to 6 week post OVA immunization by ELISA. An outline of the steps: as §1
Test [6] deals with Mus musculus. Kind of test: Immunostimulatory activity in ovalbumin-immunized BALB/c mouse assessed as potentiation of OVA specific Th2 immune response by measuring increase in serum anti-OVA IgG1 level at 100 ug, sc administered at 14 days interval for 3 times and measured at 4 to 6 week post OVA immunization by ELISA. In a few lines:
as §1

The test system of test [7] is Mus musculus. Kind of test: Immunostimulatory activity in rHagB-immunized BALB/c mouse assessed as potentiation of rHagB specific Th2 immune response by measuring increase in serum anti-rHagB IgG1 level at 100 ug, sc administered at 14 days interval for 3 times and measured at 6 week post rHagB immunization by ELISA. In a few lines: as §2
For test [8], the system named is Mus musculus. As to the kind of experiment: Immunostimulatory activity in ovalbumin-immunized BALB/c mouse assessed as potentiation of OVA specific Th2 immune response by measuring increase in serum anti-OVA IgG1 level at 100 ug, sc administered at 14 days interval for 3 times and measured at 6 week post OVA immunization by ELISA. An outline of the steps: as §1

In test [9] the test system is Mus musculus. As to the kind of experiment: Immunostimulatory activity in ovalbumin-immunized BALB/c mouse assessed as potentiation of OVA specific Th2 immune response by measuring increase in serum anti-OVA IgG1 level at 100 ug, sc administered at 14 days interval for 3 times and measured at 4 week post OVA immunization by ELISA. An outline of the steps:
as §1

Test [10] deals with Mus musculus. Kind of test: Immunostimulatory activity in rHagB-immunized BALB/c mouse assessed as potentiation of rHagB specific antibody response by measuring increase in serum anti-rHagB IgG level at 100 ug, sc administered at 14 days interval for 3 times and measured at 6 week post rHagB immunization by ELISA. In a few lines:
as §2

Structures are written as SMILES. Activity calls are given as the source filed them. The calls are words filed in the database; no cut-off is given here.

Take `C[C@@H]1O[C@@H](O[C@H]2[C@H](O)[C@@H](C(=O)NCCCCCCCCCCC(=O)OCc3ccccc3)O[C@@H](O[C@H]3CC[C@]4(C)[C@H]5CC=C6[C@@H]7CC(C)(C)CC[C@]7(C(=O)O[C@@H]7O[C@H](C)[C@H](O)[C@H](O)[C@H]7O[C@H]7O[C@@H](C)[C@H](O[C@H]8OC[C@H](O)[C@@H](O)[C@@H]8O)[C@@H](O[C@@H]8O[C@H](CO)[C@@H](O)[C@H](O[C@@H]9OC[C@@H](O)[C@H](O)[C@H]9O)[C@H]8O)[C@H]7O)[C@H](O)C[C@@]6(C)[C@]5(C)CC[C@H]4[C@]3(C)C=O)[C@@H]2O[C@@H]2O[C@H](CO)[C@H](O)[C@H](O)[C@H]2O)[C@H](O)[C@H](O)[C@H]1O`: the outcome with Mus musculus [1], with Mus musculus [2], in the test with Mus musculus [3], in the test with Mus musculus [4], in the test with Mus musculus [5] and in the test with Mus musculus [6] was Active.

Turning to `C[C@@H]1O[C@@H](O[C@H]2[C@H](O)[C@@H](C(=O)NCCCCCCCCCCC(=O)OCc3ccccc3)O[C@@H](O[C@H]3CC[C@]4(C)[C@H]5CC=C6[C@@H]7CC(C)(C)CC[C@]7(C(=O)O[C@@H]7O[C@H](C)[C@H](O)[C@H](O)[C@H]7O[C@H]7O[C@@H](C)[C@H](O[C@H]8OC[C@H](O)[C@@H](O)[C@@H]8O)[C@@H](O[C@@H]8O[C@H](CO)[C@@H](O)[C@H](O[C@@H]9OC[C@@H](O)[C@H](O)[C@H]9O)[C@H]8O)[C@H]7O)CC[C@@]6(C)[C@]5(C)CC[C@H]4[C@]3(C)C=O)[C@@H]2O[C@@H]2O[C@H](CO)[C@H](O)[C@H](O)[C@H]2O)[C@H](O)[C@H](O)[C@H]1O`, the outcome with Mus musculus [1], in the test on Mus musculus [5] and in the test on Mus musculus [6] was Active.

Consider `CCCCCCCCCCCCNC(=O)[C@H]1O[C@@H](O[C@H]2CC[C@]3(C)[C@H]4CC=C5[C@@H]6CC(C)(C)CC[C@]6(C(=O)O[C@@H]6O[C@H](C)[C@H](O)[C@H](O)[C@H]6O[C@H]6O[C@@H](C)[C@H](O[C@H]7OC[C@H](O)[C@@H](O)[C@@H]7O)[C@@H](O[C@@H]7O[C@H](CO)[C@@H](O)[C@H](O[C@@H]8OC[C@@H](O)[C@H](O)[C@H]8O)[C@H]7O)[C@H]6O)CC[C@@]5(C)[C@]4(C)CC[C@H]3[C@]2(C)C=O)[C@H](O[C@@H]2O[C@H](CO)[C@H](O)[C@H](O)[C@H]2O)[C@@H](O[C@@H]2O[C@@H](C)[C@H](O)[C@@H](O)[C@H]2O)[C@@H]1O`, for which the outcome with Mus musculus [1], with Mus musculus [5] and in the test on Mus musculus [6] was Active.

Regarding `C[C@@H]1O[C@H](O[C@H]2[C@H](OC(=O)[C@]34CCC(C)(C)C[C@H]3C3=CC[C@@H]5[C@@]6(C)CC[C@H](O[C@@H]7O[C@H](C(=O)NCCCCCCCCCCC(=O)OCc8ccccc8)[C@@H](O)[C@H](O[C@@H]8OC[C@@H](O)[C@H](O)[C@H]8O)[C@H]7O[C@@H]7O[C@H](CO)[C@H](O)[C@H](O)[C@H]7O)[C@@](C)(C=O)[C@@H]6CC[C@@]5(C)[C@]3(C)C[C@H]4O)O[C@H](C)[C@H](O)[C@@H]2O)[C@H](O)[C@H](O[C@@H]2O[C@H](CO)[C@@H](O)[C@H](O)[C@H]2O)[C@H]1O[C@H]1OC[C@H](O)[C@@H](O[C@H]2OC[C@H](O)[C@@H](O)[C@@H]2O)[C@@H]1O`, the result with Mus musculus [2], with Mus musculus [3], in the test with Mus musculus [4] and with Mus musculus [7] was Active.

For `C[C@@H]1O[C@H](O[C@H]2[C@H](OC(=O)[C@]34CCC(C)(C)C[C@H]3C3=CC[C@@H]5[C@@]6(C)CC[C@H](O[C@@H]7O[C@H](C(=O)NCCCCCCCCCCC(=O)O)[C@@H](O)[C@H](O[C@@H]8OC[C@@H](O)[C@H](O)[C@H]8O)[C@H]7O[C@@H]7O[C@H](CO)[C@H](O)[C@H](O)[C@H]7O)[C@@](C)(C=O)[C@@H]6CC[C@@]5(C)[C@]3(C)C[C@H]4O)O[C@H](C)[C@H](O)[C@@H]2O)[C@H](O)[C@H](O[C@@H]2O[C@H](CO)[C@@H](O)[C@H](O)[C@H]2O)[C@H]1O[C@H]1OC[C@H](O)[C@@H](O[C@H]2OC[C@H](O)[C@@H](O)[C@@H]2O)[C@@H]1O`, the outcome with Mus musculus [2], in the test on Mus musculus [3], with Mus musculus [4] and in the test on Mus musculus [7] was Active.

As to `C[C@@H]1O[C@@H](O[C@H]2[C@H](O)[C@@H](C(=O)NCCCCCCCCCCC(=O)O)O[C@@H](O[C@H]3CC[C@]4(C)[C@H]5CC=C6[C@@H]7CC(C)(C)CC[C@]7(C(=O)O[C@@H]7O[C@H](C)[C@H](O)[C@H](O)[C@H]7O[C@H]7O[C@@H](C)[C@H](O[C@H]8OC[C@H](O)[C@@H](O)[C@@H]8O)[C@@H](O[C@@H]8O[C@H](CO)[C@@H](O)[C@H](O[C@@H]9OC[C@@H](O)[C@H](O)[C@H]9O)[C@H]8O)[C@H]7O)[C@H](O)C[C@@]6(C)[C@]5(C)CC[C@H]4[C@]3(C)C=O)[C@@H]2O[C@@H]2O[C@H](CO)[C@H](O)[C@H](O)[C@H]2O)[C@H](O)[C@H](O)[C@H]1O`, the outcome with Mus musculus [1], with Mus musculus [2], in the test on Mus musculus [9], in the test on Mus musculus [3] and in the test with Mus musculus [4] was Active. Besides, in the test on Mus musculus [8], the outcome was inactive.

Consider `C[C@@H]1O[C@@H](O[C@H]2[C@H](O)[C@@H](C(=O)NCCCCCCCCCCC(=O)O)O[C@@H](O[C@H]3CC[C@]4(C)[C@H]5CC=C6[C@@H]7CC(C)(C)CC[C@]7(C(=O)O[C@@H]7O[C@H](C)[C@H](O)[C@H](O)[C@H]7O[C@H]7O[C@@H](C)[C@H](O[C@H]8OC[C@H](O)[C@@H](O)[C@@H]8O)[C@@H](O[C@@H]8O[C@H](CO)[C@@H](O)[C@H](O[C@@H]9OC[C@@H](O)[C@H](O)[C@H]9O)[C@H]8O)[C@H]7O)CC[C@@]6(C)[C@]5(C)CC[C@H]4[C@]3(C)C=O)[C@@H]2O[C@@H]2O[C@H](CO)[C@H](O)[C@H](O)[C@H]2O)[C@H](O)[C@H](O)[C@H]1O`, for which the result in the test on Mus musculus [1], with Mus musculus [5] and in the test with Mus musculus [6] was Active.

For `CCCCCCCCCCCCNC(=O)[C@H]1O[C@@H](O[C@H]2CC[C@]3(C)[C@H]4CC=C5[C@@H]6CC(C)(C)CC[C@]6(C(=O)O[C@@H]6O[C@H](C)[C@H](O)[C@H](O)[C@H]6O[C@@H]6O[C@@H](C)[C@H](O[C@@H]7OC[C@@H](O)[C@H](O[C@@H]8OC[C@](O)(CO)[C@H]8O)[C@H]7O)[C@@H](O)[C@H]6O)[C@H](O)C[C@@]5(C)[C@]4(C)CC[C@H]3[C@]2(C)C=O)[C@H](O[C@@H]2O[C@H](CO)[C@H](O)[C@H](O)[C@H]2O)[C@@H](O[C@@H]2OC[C@@H](O)[C@H](O)[C@H]2O)[C@@H]1O`, the outcome in the test on Mus musculus [1], in the test with Mus musculus [2], in the test with Mus musculus [10], in the test with Mus musculus [3], in the test on Mus musculus [4] and in the test on Mus musculus [5] was Active. In the test on Mus musculus [6], the result was Active.

The values are drawn from ChEMBL document CHEMBL4602693, “Structural Effect on Adjuvanticity of Saponins” (J Med Chem, 2020).
